Screens from PubChem.
RAD52 inh: RAD52 DNA annealing inhibitors, primary screen, biochemical, FRET, single point, set 2 | DNA repair protein RAD52 homolog (Homo sapiens), P43351 | recombinant RAD52 DNA annealing, FRET fluorescence | inhibition, % at 18.7 µM | 360,000 tested, 0.46% active | AID 651710, 2012;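 active means every replicate showing at least 50% inhibition; inconclusive means mean inhibition at least 50% but not in every replicate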
XiGFP reactiv: activators of inactive X chromosome reactivation, primary screen, imaging, XiGFP fibroblasts, GFP high-content imaging, set 2; XiGFP mouse fibroblasts, % GFP-positive cells imaging, 3 d; cells co-treated with 5-aza-dC sensitizer; scaled so ellipticine positive control = 100%; activation, % at 7.58 µM; 360,000 tested, 0.055% active; AID 743238, 2013;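 active means mean normalized replicate activation at least 10% and every replicate at or above 10%; inconclusive means only one of the two criteria met; inactive means mean below 10% and not all replicates reach 10%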
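assay system = SV40-immortalized XiGFP fibroblast cells, line 68-5-11 | buffer or medium = DMEM plus 5-aza-dC sensitizer | doses = single-point pinned compound dosing | times = 3-day compound exposure, then 15 min fixation at room temperature | benchmarks = positive control ellipticine, 6 µM final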
RAD54 inh: inhibitors of human RAD54 branch migration, primary screen, biochemical, fluorescence, single point. RAD54 Holliday junction branch migration, FAM/BHQ fluorescence. DNA repair and recombination protein RAD54-like (Homo sapiens), Q92698. 360,000 tested, 0.14% active. inhibition, % at 10.4 µM. AID 602329, 2012;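 active means mean normalized replicate activity at least 40 and at least half of replicates scoring 40 or more; inconclusive means only one of the two criteria met; inactive means mean below 40 and under half of replicates reaching 40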;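 further: inhibitors cause a drop in the FAM fluorescence signal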
Ecoli rRNA inh: reduced GFP signal of wild-type E. coli, primary screen, bacterial rRNA inhibitor project, GFP/RFP fluorescence, OD600, single point; AID 720706, 2013; 350,000 tested, 1.6% active; GFP signal change (wild-type ribosome), % (test concentration not listed); E. coli WT GFP vs humanized-ribosome RFP mutants, 24 h; active compounds read low; DMSO median 0, no signal -100;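 active means significant combined selectivity score with lowered wild-type GFP, culture density cut under 30%, mutant RFP and density less affected; inactive means any of these conditions unmet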
E-sel inducer: E-selectin induction in HUVECs, primary screen, imaging, HUVEC, immunofluorescence imaging, single point. activation, % at 7.58 µM. 260,000 tested, 0.37% active. AID 686992, 2013. normalized: neutral wells 0, TNF-alpha wells 100. P16581;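 active means mean E-selectin-positive cell signal at least 10% of the positive control, reached in at least 60% of replicates, without over 20% cell loss; inconclusive means no rule given, readout overlaps actives, possibly toxicity-flagged; inactive means the rest, including those meeting only one limit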
Target sequence (P16581 whole entry, looked up): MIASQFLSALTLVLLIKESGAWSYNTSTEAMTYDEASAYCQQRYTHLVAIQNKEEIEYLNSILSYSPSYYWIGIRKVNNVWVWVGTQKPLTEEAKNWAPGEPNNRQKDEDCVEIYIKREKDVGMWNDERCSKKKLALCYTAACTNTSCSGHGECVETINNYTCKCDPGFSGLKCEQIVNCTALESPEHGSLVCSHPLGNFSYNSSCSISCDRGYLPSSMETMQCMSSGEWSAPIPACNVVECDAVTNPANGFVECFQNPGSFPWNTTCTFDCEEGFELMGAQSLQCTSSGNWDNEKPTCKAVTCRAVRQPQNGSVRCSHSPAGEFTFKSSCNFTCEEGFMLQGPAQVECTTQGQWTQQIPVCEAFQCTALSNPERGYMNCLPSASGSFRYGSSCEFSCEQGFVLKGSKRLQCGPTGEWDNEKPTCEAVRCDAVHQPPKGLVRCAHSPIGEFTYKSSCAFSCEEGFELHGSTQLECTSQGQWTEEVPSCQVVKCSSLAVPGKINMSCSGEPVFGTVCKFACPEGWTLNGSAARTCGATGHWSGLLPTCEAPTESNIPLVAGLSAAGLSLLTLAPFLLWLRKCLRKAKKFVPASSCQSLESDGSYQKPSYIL
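Test system – human umbilical vein endothelial cells (HUVEC), E-selectin induction · Input – 3,000 HUVEC seeded per well · Buffer or medium – EGM-2, gelatin · Compound dosing – single-point compound dose · Detection – immunofluorescence imaging · Measure – percent E-selectin-positive cells · Controls – TNF-alpha high, DMSO low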
PglD inh: C. jejuni PglD acetyltransferase inhibitors, primary screen, biochemical, DTNB colorimetric, single point. 360,000 tested, 0.098% active. UDP-N-acetylbacillosamine N-acetyltransferase PglD (Campylobacter jejuni). purified PglD enzyme, DTNB colorimetric CoA detection. AID 602405, 2012. inhibition, % at 12.5 µM; in the data active means inhibition above about 16%, passing the limit was not always enough; inconclusive means no clear call, values can overlap the other calls
AID977621: growth inhibition of wild-type GFP E. coli, dose response, H69 mutant RFP, cherry-pick. shares compounds with Ecoli rRNA inh. E. coli wild-type GFP strain growth, fluorescence, 24 h. activity change, negative = inhibition at 50 µM. 1,900 tested, under 10 active;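 active means Wild-type ribosome reporter drop at least double the humanized mutant ribosome reporter drop, growth loss under a set limit; inconclusive means no clear call, values can overlap the other calls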;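 further: wild-type GFP and H69 mutant RFP strains grown together 50/50 in each well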
AID977628: E. coli growth inhibition, wild-type GFP versus h24 humanized RFP strain, dose response, h24 mutant RFP vs wild-type GFP, cherry-pick | shares compounds with Ecoli rRNA inh | E. coli WT GFP strain growth, fluorescence, 24 h | activity change, negative = inhibition at 50 µM | 1,900 tested, under 10 active | AID 977628, 2014;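 active means compound lowering the normal-ribosome reporter at least twice as much as the humanized-ribosome reporter, growth loss under a set limit; inconclusive means no clear call, values can overlap the other calls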;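 further: wild-type GFP and h24 humanized RFP strains co-cultured 1 to 1 per well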
Each line names hits and unclear results; the compound was inactive in the other large screens (follow-up assays come after a bar, where shown); ! = a repeat was not active. The list is not random: actives were taken first. Their share in the collection is about 2%.

COC(=O)c1cc2ccccc2n1S(=O)(=O)c1ccccc1	Ecoli rRNA inh -31.5 | AID977621 inactive | AID977628 inactive
C=CCN(CC(O)c1cccc([N+](=O)[O-])c1)C(C)CCc1ccccc1 (stereo unspecified)	XiGFP reactiv inconclusive, Ecoli rRNA inh -21 (no result: RAD54 inh, PglD inh) | AID977621 inconclusive
COc1ccc2c3c(n(C)c2c1)[C@H](CO)N(C(=O)c1ccc(F)cc1)CC31CN(C(=O)c2ccc(F)cc2)C1	none (no result: RAD54 inh, PglD inh)
CC(=O)Nc1ccc(-c2ccnc3c2CC(C)(C(=O)Nc2ccc4c(c2)OCO4)O3)cc1 (stereo unspecified)	Ecoli rRNA inh -23.1 | AID977621 inactive
O=C(C1CC1)N1CC2(C1)[C@H](c1ccccc1)[C@H](CO)N2CC1CCCC1	none (no result: RAD54 inh, PglD inh)
Cc1cc(C)n2nc(C(=O)Nc3cccc(S(=O)(=O)N(C)c4ccccc4)c3)nc2n1	Ecoli rRNA inh -26 (no result: RAD54 inh, PglD inh) | AID977621 inactive
COC(=O)Cc1[nH]n(-c2nc3ccccc3s2)c(=O)c1C(C)=Nc1ccc(Cl)cc1	none (no result: RAD54 inh, PglD inh)
O=C(Cc1ccncc1)N[C@H]1CC[C@@H](CCn2cc(-c3ccccc3F)nn2)O[C@@H]1CO	none
COc1ccc2c3c(n(C)c2c1)[C@H](CO)N(C(=O)Nc1ccc(F)cc1)CC31CN(C(=O)CC2CC2)C1	none (no result: RAD52 inh, RAD54 inh, PglD inh)
COC(=O)c1ccc2nc(-c3cccc(Br)c3)c(Cc3ccsc3)n2c1	Ecoli rRNA inh -34 | AID977621 inconclusive
O=C(CN1CCc2ccccc2C1)Nc1ccc(F)cc1F	Ecoli rRNA inh -21 | AID977621 inactive | AID977628 inconclusive
COc1ccc2c3c(n(C)c2c1)[C@H](CO)NCC31CCN(Cc2ccc(Cl)cc2)CC1	none (no result: RAD52 inh, RAD54 inh, PglD inh)
Cc1ccc(C2c3c(n[nH]c3C)C(=O)N2Cc2ccccc2)cc1 (stereo unspecified)	none (no result: RAD54 inh, PglD inh)
Cc1noc(NS(=O)(=O)c2ccc(NC(=O)c3cc(-c4ccccc4Cl)nc4ccccc34)cc2)c1C	Ecoli rRNA inh -24 (no result: RAD54 inh, PglD inh) | AID977621 inactive
O=C(NCCN1CCN(c2cccc(Cl)c2)CC1)Nc1ccccc1	none
Cc1noc(C)c1NC(=O)Nc1ccc2c(c1)C(=O)N([C@@H](C)CO)C[C@H](C)[C@@H](CN(C)S(=O)(=O)c1ccc(Cl)cc1)O2	none
CCOC(=O)C(CC)Sc1cc(C)nc2ccc(OC)cc12 (stereo unspecified)	Ecoli rRNA inh -30 | AID977621 inactive
COc1cc(OC)cc(C(=O)N[C@H](C(=O)OCC(=O)Nc2ccc(F)c(F)c2F)C(C)C)c1	Ecoli rRNA inh -20 | AID977621 inconclusive
COc1ccc(C(=O)Nc2nc3ccc(OC)cc3s2)cc1	Ecoli rRNA inh -31.6 | AID977628 inconclusive
CN(c1ccccc1)S(=O)(=O)c1cccc(NC(=O)c2ccncc2)c1	none (no result: RAD54 inh, PglD inh)
CCn1cc(CN2CCCC(CNS(=O)(=O)c3ccc(OC)cc3)C2)cn1 (stereo unspecified)	none
O=C(CCN1CCCCC1)NCC[C@H]1CC[C@H](NC(=O)Nc2ccc(Cl)cc2)[C@H](CO)O1	none
O=C(N[C@@H]1CC[C@@H](CCNC(=O)C2CCC2)O[C@@H]1CO)c1ccncc1	none
CC(=O)Nc1ccc(OCC(=O)N2CCC(Cc3ccccc3)CC2)cc1	Ecoli rRNA inh -20 (no result: RAD54 inh, PglD inh) | AID977621 inactive
